Screens as filed in PubChem.
An excerpt weighted towards active compounds, which were near 3.1% of everything screened.
KCNK3 inh – human KCNK3 channel inhibitors, primary screen, CHO cells, FluxOR thallium flux, B-score; Potassium channel subfamily K member 3 (Homo sapiens), O14649; FluxOR fluorescence; hits give low values; B-score at 10 µM; hit rate 0.84% among 340,000; AID 602410, 2012;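 active = B-score under library mean minus 4 SD, starting fluorescence ratio at most library mean plus 5 SD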;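 note: more negative B-score means stronger inhibition of thallium flux through KCNK3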
KCNK9 block – KCNK9 potassium channel inhibitors, primary screen, HEK293 cells, thallium flux; Potassium channel subfamily K member 9 (Homo sapiens), Q9NPC2; FluxOR thallium flux fluorescence; hits give low values; B-score at 10 µM; hit rate 1.2% among 310,000; AID 488922, 2010;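 active = ratio B-score over 3 SD below the library mean, with starting fluorescence within 5 SD of its mean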;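 note: negative B-score means less thallium flux so channel inhibition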
KCNQ1 block – inhibitors of human KCNQ1 channel, primary screen, cell-based, thallium flux, high-throughput; CHO-K1 KCNQ1, FluxOR thallium flux fluorescence; hits give high values; AID 2642, 2010; B-score at 10 µM; hit rate 1.3% among 310,000;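 active = compounds whose thallium flux B-score, printed positive for inhibition, exceeds three library SD while starting fluorescence stays within three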;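 note: channel opened by potassium depolarization with thallium stimulus after 20 min compound exposure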
Target sequence (P51787 whole entry, looked up): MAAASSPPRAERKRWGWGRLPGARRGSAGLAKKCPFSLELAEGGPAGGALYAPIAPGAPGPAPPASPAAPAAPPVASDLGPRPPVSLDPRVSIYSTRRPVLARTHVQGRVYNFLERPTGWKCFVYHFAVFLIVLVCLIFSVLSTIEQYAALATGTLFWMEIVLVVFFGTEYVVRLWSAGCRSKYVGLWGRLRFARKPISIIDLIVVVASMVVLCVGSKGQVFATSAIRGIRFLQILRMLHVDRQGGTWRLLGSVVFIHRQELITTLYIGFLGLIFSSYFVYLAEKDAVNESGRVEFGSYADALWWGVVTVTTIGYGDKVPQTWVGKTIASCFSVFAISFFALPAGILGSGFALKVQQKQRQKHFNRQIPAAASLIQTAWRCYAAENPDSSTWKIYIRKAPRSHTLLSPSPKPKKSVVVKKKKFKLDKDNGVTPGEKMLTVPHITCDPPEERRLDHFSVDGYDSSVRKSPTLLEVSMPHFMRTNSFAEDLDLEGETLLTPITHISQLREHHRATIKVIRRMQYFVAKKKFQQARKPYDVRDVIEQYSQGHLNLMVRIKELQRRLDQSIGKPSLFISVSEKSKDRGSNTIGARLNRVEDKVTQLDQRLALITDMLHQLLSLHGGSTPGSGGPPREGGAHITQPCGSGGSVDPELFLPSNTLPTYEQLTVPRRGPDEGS
hERG rescue – hERG rescue from dofetilide block, primary screen, cell-based, CHO-hERG, FluxOR thallium flux, dofetilide IC70; Voltage-gated inwardly rectifying potassium channel KCNH2 (Homo sapiens), Q12809; dofetilide IC70 present; activation (rescue from dofetilide block), less the hit threshold, % at 10 µM; hit rate 0.51% among 310,000; AID 1511, 2009;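 active = activation above the mean of controls blocked by dofetilide plus 5 SD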;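 note: thallium influx through hERG after potassium depolarization seen as dye fluorescence rise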
KCNQ1 pot – potentiators or activators of KCNQ1 channel, primary screen, cell-based, thallium flux, high-throughput; Potassium voltage-gated channel subfamily KQT member 1 (Homo sapiens), P51787; hit rate 0.35% among 310,000; B-score at 10 µM; CHO-K1 KCNQ1, thallium flux FluxOR fluorescence; hits give high values;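 active = fluorescence ratio B-score, a plate-corrected score, at least three library SD, with initial intensity B-score within 5 SD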
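System: Stable KCNQ1 CHO-K1 line | Incubation: 90 min dye loading and 20 min compound exposure, both at room temperature | Measure: Ratio B score | Medium: Assay buffer for compound exposure, DMSO matched across wells | Compound dosing: Single-concentration screen | Probe or stimulus: K+/Tl+ depolarizing stimulus | Measured by: Kinetic FluxOR fluorescence, 10 s baseline plus 110 s post-stimulus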
An asterisk follows results filed as active; i = inactive; . = no result shown.

SMILES	KCNK3 inh	KCNK9 block	KCNQ1 block	hERG rescue	KCNQ1 pot
O=C(OC(C(=O)NC1CCCC1)c1ccccn1)c1cccs1 (stereo not given)	i	i	i	-11.4	i
COc1ccccc1C(=O)NCC(=O)N/N=C/c1cc(Br)ccc1OCc1ccccc1	i	-7.6*	i	-18.1	i
Cc1cc(/C=C(\C#N)C(=O)NC2CCCCCC2)c(C)[nH]1	i	i	i	-3.7	i
COc1cc(CNC(C)(C)CO)cc(Br)c1OCc1ccc(Cl)cc1Cl	i	-6.57*	i	-26.7	i
CC(N)C(=O)NC(CO)C(O)C(N)C=O (stereo not given)	i	.	.	.	.
C=C1/C(=C\C=C2/CCC[C@]3(C)[C@@H]([C@H](C)CCCC(C)(C)O)CC[C@@H]23)C[C@@H](O)C[C@@H]1O	.	i	7*	-6.7	i
CC1=NN(/C(=N\c2nnc(C)s2)Nc2ccc(C(C)(C)C)cc2)[C@H](c2ccc(C)cc2)S1	i	i	8*	-4.6	i
Cc1cc(C)c2[nH]c(=O)c(CN(Cc3ccc4c(c3)OCO4)Cc3nnnn3C3CCCC3)cc2c1	i	-13.1*	i	-13.7	i
Cc1ccc(C(=O)NCC(=O)N2CCCN(C)CC2)cc1C	i	.	.	.	.
CC(=O)Nc1ccc(NC(=O)c2cccc(C(=O)OC(C)C)n2)cc1	i	i	i	-9.1	i
COc1cc(/C=C2\SC(=S)N(NC(=O)c3ccccc3O)C2=O)ccc1O	i	i	6*	3.6	i
CCn1cc(C(C)NC(=O)Nc2ccc3c(c2)OCO3)c(C)n1 (stereo not given)	i	i	i	-17.7	i
CCOc1ccccc1C(=O)NC1CC2CCCC(C1)N2Cc1nnnn1Cc1ccco1 (stereo not given)	i	i	i	22.5*	i
O=C(Cn1c(=O)n(-c2ccccc2)c(=O)c2sccc21)N1CCCC1	i	i	6*	-24.4	i
CCCCCn1c(NC(=O)c2ccco2)c(S(=O)(=O)c2ccc(C)cc2)c2nc3ccccc3nc21	i	i	10*	-4.1	i
COC(=O)C1=CN(Cc2ccc(OC)cc2)C=C(C(=O)OC)C1c1cccs1	i	-6.66*	i	-8.9	i
COc1ccc(CCN=C(NS(=O)(=O)c2ccccc2)c2ccccc2)cc1OC	i	i	i	12.3*	i
O=[N+]([O-])c1cc(Br)c(O)c(/C=N/Nc2nnnn2-c2cccc3ccccc23)c1	i	i	7*	-35.8	i
COC(=O)c1ccc(C23CC4(C2)[C@H](CN(C)[C@@H]4c2ccccc2)C3c2ccccc2)cc1 (stereo not given in full)	i	-6.61*	i	-7.4	i
O=C1NC(=Nc2ccccc2Cl)S/C1=C\c1cccc([N+](=O)[O-])c1O	i	i	6*	-13.3	i
O=C(Cn1nnc2ccccc21)N/N=C\C=C\c1ccccc1	i	i	i	6.7*	i
N#CC1=C(N)NC(SCC(=O)c2ccc(Br)cc2)=C(C#N)C12CCCCC2	i	i	12*	-26.3	i
COc1ccccc1NC(=O)c1cc(-c2cc(OC)c(OC)c(OC)c2)nc2ccccc12	i	i	i	-7.4	i
O=S(=O)(c1ccccc1)N1CC=C(c2ccccc2)CC1	i	i	i	1.0	i
CC(N=c1ccccn1C(=O)Nc1cccc(C(F)(F)F)c1)c1ccco1 (stereo not given)	i	i	9*	-5.7	i
SMILES	KCNK3 inh	KCNK9 block	KCNQ1 block	hERG rescue	KCNQ1 pot
Cc1cc(C)c(NC(=O)CSc2nc3ccccc3c(=O)n2CCCN2CCOCC2)c(C)c1	i	.	.	.	.
CC1CC2(CCCCC2)Nc2c1ccc1ccccc21 (stereo not given)	i	i	i	-13.4	i
CC(C)[C@@H](CO)N(C)S(=O)(=O)c1ccccc1Br	i	.	.	.	.
O=C(Nc1nc2cc3c(cc2s1)OCCO3)c1ccc([N+](=O)[O-])o1	i	i	i	-9.1	i
NC1=NC(=O)/C(=C/c2ccccc2OS(=O)(=O)c2ccc3ccccc3c2)S1	i	i	i	-8.1	i
Cc1ccc(S(=O)(=O)N(C)C)cc1NC(=O)COC(=O)COc1ccc2c(c1)CCC2	i	i	i	-9.7	i
CCN(c1ccccc1)S(=O)(=O)c1ccc(Cl)c(NC(=O)CN(C)Cc2cccc(F)c2)c1	i	.	.	.	.
N#Cc1ccc(NC(=O)Nc2ccc(Oc3ccc(NC(=O)Nc4ccc(C#N)cc4)cc3)cc2)cc1	i	i	9*	-15.1	i
O=C(c1cnn2c(C(F)F)cc(-c3ccccc3)nc12)N1CCCCC1c1cccnc1 (stereo not given)	i	i	i	-7.1	i
O=C(NN1C(=O)/C(=C/c2ccc(O)c([N+](=O)[O-])c2)SC1=S)c1ccccc1Cl	i	i	7*	-12.3	i
CC(C)N1CCNCC1	i	i	i	-9.7	i
CC1(C)Cn2c(nc(=O)c3c2NCN(CCc2ccccc2)C3)S1	i	i	i	-7.5	i
CN(C)c1cccc(C(=O)OCC(=O)Nc2ccccc2Sc2ccccc2)c1	i	i	6*	-14.5	i
COc1ccc(OCCNC(=O)Nc2cc(F)c(F)cc2Cl)cc1	i	i	i	1.3	i
COc1ccc(NC2CCCN(C(=O)c3oc(C)cc3C)C2)cc1OC (stereo not given)	i	i	i	-7.9	i
O=C(NCCCn1ccnc1)/C(=C/c1ccco1)NC(=O)c1ccco1	i	i	i	-15.4	i
Cc1cc(C)cc(NS(=O)(=O)c2ccc(-c3cnc(C4CC4)o3)cc2)c1	i	i	i	-13.5	7*
Cc1ccc(C)c(S(=O)(=O)C(C#N)c2nc3ccccc3nc2N2CCCC2)c1 (stereo not given)	i	-8.08*	i	-10.9	i
COc1ccc(-c2csc(NC(=S)NC(=O)c3cccs3)n2)cc1Br	i	i	i	8.6*	9*
CCn1c(CNC(=O)c2ccccc2Br)nnc1SCC(=O)Nc1nncs1	i	i	i	-6.7	i
CC(=O)Nc1ccc(C(=O)OCC(=O)Nc2ccccc2Sc2ccccc2)cc1	i	-7.18*	i	-5.9	i
Cc1nc(N2CCCCC2C)c2c(C)c(C(=O)Nc3cccc(C(F)(F)F)c3)sc2n1 (stereo not given)	i	i	7*	-9.7	i
O=C(NC1CCN(Cc2ccccc2)CC1)C1CCN(S(=O)(=O)c2cccc3nsnc23)CC1	i	i	i	-6.0	i
COc1ccc(C)cc1-n1c(SCC(=O)Nc2cc(C)on2)nc2ccccc2c1=O	i	i	i	-10.0	i
COc1ccc(S(=O)(=O)N2CCN(C(=O)c3cc(C)on3)CC2)cc1	i	.	.	.	.
